A word on the AUC(0-inf): it is the area under the concentration-time curve extrapolated to infinity. A lower AUC(0-inf) goes with less exposure. Usually AUC(0-t) stands for exposure summed from dosing to a finite time, without extrapolation to infinity. In general, half-life refers to the time needed for the level to fall by half in the phase considered. Low readings indicate rapid decline, high ones slow decline.

The format of data set [1] is in vivo, human. The method in brief: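 10 healthy male Korean volunteers, fasted from the night before until 1 PM, took 9 g extract orally with 100 mL water at 8 AM. Heparinised blood was drawn predose and at 4–14 h hourly, 24 and 36 h, and plasma was stored at -70℃. LC-MS/MS used a digoxin internal standard, an ODS column with methanol:water gradient, and 2–100 ng/mL plasma standards. Non-compartmental analysis used trapezoidal AUC, reported as mean±SD.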

For data set [2] the following is noted: oral ginseng powder, healthy men, some individual variation; cited from earlier work.

In data set [1] (male, human, plasma, po), `CC(C)=CCC[C@](C)(O[C@@H]1O[C@H](CO[C@@H]2O[C@H](CO)[C@@H](O)[C@H](O)[C@H]2O)[C@@H](O)[C@H](O)[C@H]1O)[C@H]1CC[C@]2(C)[C@@H]1[C@H](O)C[C@@H]1[C@@]3(C)CC[C@H](O[C@@H]4O[C@H](CO)[C@@H](O)[C@H](O)[C@H]4O[C@@H]4O[C@H](CO)[C@@H](O)[C@H](O)[C@H]4O)C(C)(C)[C@@H]3CC[C@]12C` [Ginsenoside Rb1, ginsenoside Rb1] had an AUC(0-inf) of 308 ± 146 ng·h/mL, an AUC(0-t) of 102 ± 51 ng·h/mL and a half-life of 2.44 ± 0.595 days.

Regarding `CC(C)=CCC[C@](C)(O[C@@H]1O[C@H](CO)[C@@H](O)[C@H](O)[C@H]1O)[C@H]1CC[C@]2(C)[C@@H]1[C@H](O)C[C@@H]1[C@@]3(C)CC[C@H](O)C(C)(C)[C@@H]3CC[C@]12C` [Compound K, 20-O-β-Ɗ-glucopyranosyl-20(S)-protopanaxadiol], the “plasma concentration at 36 h after taking the extract” value in data set [1] (single oral 9 g Korean Red Ginseng extract, detected in 8 subjects) worked out at 0.90 ± 0.74 ng/mL. In addition, the “time of detection after oral administration” value in data set [2] is given as 8 h.

The record behind these values is PMC3825860 (Journal of Ginseng Research, 2013).
